From BindingDB's records for doi:10.1021/jm2007886 (Universidad Complutense De Madrid, 2011)

Tests used:
[1] = biological target: 5-hydroxytryptamine receptor 2A (Rattus norvegicus, UniProt P14842); experiment: Displacement of [3H]ketanserin from 5HT2A receptor in Sprague-Dawley albinus rat frontal cortex membranes after 15 mins
How it was run: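 Rat frontal cortex membranes (male Sprague–Dawley, 180–200 g). Nonspecific binding was set with 1 μM cinanserin.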

[2] = biological target: T1, 5-hydroxytryptamine receptor 3A (Rattus norvegicus, UniProt P35563); experiment: Displacement of [3H]-LY278584 from 5HT3 receptor in Sprague-Dawley albinus rat cerebral cortex membranes after 30 mins
T1 sequence (P35563 whole entry): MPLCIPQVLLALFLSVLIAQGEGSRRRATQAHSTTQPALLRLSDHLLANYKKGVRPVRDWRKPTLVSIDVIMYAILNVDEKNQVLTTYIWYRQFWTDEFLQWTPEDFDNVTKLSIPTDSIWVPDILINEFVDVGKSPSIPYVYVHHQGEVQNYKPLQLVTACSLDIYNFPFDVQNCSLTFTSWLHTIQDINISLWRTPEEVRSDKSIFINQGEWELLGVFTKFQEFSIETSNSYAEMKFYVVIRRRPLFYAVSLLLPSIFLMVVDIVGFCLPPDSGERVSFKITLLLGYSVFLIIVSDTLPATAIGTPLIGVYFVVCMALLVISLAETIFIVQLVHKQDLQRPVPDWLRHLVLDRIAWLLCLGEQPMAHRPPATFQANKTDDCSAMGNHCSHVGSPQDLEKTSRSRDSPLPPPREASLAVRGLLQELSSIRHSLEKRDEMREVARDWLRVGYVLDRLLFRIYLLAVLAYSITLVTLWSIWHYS

[3] = biological target: D(2) dopamine receptor (Rattus norvegicus, UniProt P61169); experiment: Displacement of [3H]spiperone from dopamine D2 receptor in Sprague-Dawley albinus rat striatal membranes after 15 mins
Chain of D(2) dopamine receptor (P61169 whole entry): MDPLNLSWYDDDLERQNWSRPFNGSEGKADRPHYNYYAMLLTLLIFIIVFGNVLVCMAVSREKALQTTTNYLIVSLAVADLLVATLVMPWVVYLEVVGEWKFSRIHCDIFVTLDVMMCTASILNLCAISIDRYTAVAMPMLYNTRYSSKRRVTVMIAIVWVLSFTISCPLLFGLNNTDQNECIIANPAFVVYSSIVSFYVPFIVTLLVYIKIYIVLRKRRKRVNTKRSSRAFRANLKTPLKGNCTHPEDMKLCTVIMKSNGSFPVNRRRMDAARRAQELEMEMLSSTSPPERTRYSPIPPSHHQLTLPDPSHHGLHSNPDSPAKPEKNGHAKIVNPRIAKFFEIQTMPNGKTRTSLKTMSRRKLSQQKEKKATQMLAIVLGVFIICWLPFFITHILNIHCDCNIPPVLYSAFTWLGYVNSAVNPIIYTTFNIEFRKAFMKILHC

[4] = biological target: 5-hydroxytryptamine receptor 4 (Rattus norvegicus, UniProt Q62758); experiment: Displacement of [3H]GR113808 from 5HT4 receptor in Sprague-Dawley albinus rat striatal membranes after 30 mins by scintillation counting
Chain of 5-hydroxytryptamine receptor 4 (Q62758 whole entry): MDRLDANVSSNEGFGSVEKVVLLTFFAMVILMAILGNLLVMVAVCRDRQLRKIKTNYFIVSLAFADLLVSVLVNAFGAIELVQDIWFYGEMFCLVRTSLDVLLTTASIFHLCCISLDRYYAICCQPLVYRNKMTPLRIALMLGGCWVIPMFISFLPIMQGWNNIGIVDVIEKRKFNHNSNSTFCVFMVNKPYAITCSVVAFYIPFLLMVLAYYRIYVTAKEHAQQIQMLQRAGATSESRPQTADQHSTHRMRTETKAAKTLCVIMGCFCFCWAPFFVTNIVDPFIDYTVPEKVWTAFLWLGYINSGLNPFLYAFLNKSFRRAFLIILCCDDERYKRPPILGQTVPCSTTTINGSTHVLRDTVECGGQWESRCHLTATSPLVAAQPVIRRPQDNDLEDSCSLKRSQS

[5] = biological target: T2, 5-hydroxytryptamine receptor 1A (Rattus norvegicus, UniProt P19327); experiment: Displacement of [3H]-8-OH-DPAT from 5-HT1A receptor in Sprague-Dawley albinus rat cerebral cortex membranes after 15 mins
T2 sequence (P19327 whole entry): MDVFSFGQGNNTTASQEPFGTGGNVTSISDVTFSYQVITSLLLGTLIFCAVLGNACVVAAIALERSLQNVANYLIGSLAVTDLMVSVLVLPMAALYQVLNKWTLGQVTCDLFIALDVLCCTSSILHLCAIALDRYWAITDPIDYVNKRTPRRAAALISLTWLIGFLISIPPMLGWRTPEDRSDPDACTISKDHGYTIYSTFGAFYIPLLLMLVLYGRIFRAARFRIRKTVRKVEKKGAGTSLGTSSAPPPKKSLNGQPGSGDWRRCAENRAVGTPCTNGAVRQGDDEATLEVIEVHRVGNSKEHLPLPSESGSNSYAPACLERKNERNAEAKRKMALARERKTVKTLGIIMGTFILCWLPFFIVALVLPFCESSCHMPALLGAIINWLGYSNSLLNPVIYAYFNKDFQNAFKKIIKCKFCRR

[6] = biological target: 5-hydroxytryptamine receptor 7 (Rattus norvegicus, UniProt P32305); experiment: Displacement of [3H]-5-CT from 5HT7 receptor in Sprague-Dawley albinus rat hyphalamic membranes after 120 mins
Chain of 5-hydroxytryptamine receptor 7 (P32305 whole entry): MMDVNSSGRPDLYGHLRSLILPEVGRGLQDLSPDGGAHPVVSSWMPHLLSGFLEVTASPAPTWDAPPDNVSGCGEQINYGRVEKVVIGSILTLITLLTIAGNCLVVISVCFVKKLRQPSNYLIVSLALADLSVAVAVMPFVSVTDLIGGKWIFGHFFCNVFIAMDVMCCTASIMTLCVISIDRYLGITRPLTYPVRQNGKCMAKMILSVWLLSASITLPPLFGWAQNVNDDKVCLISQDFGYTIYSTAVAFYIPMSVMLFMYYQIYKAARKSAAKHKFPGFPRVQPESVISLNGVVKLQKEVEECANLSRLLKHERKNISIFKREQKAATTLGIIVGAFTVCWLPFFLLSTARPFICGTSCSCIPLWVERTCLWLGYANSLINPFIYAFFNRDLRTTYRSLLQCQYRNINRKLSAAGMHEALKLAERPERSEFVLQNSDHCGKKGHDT

Chain of 5-hydroxytryptamine receptor 2A (P14842 whole entry): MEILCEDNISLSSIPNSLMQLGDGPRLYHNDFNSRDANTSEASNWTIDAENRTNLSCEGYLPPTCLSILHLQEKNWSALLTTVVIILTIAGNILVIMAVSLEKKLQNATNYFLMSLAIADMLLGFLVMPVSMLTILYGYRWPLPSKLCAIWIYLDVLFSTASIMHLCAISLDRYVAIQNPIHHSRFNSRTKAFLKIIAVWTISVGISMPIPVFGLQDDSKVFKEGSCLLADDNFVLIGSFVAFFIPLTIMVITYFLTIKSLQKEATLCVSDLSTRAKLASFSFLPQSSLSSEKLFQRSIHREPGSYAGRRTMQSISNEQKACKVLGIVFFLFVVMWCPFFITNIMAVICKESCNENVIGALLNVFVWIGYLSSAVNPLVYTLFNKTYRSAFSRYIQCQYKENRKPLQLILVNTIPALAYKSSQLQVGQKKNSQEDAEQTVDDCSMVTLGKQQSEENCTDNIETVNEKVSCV

Ki [1] [nM] | Ki [2] [nM] | Ki [5] [nM] | SMILES | further results
> 1000 | > 1000 |  | O=c1n(CCCCNCC2CCc3ccccc3O2)c(O)c2n1CCCC2 (stereo not given) | 
> 1000 | > 1000 |  | O=c1n(Cc2cccc(CNCC3CCc4ccccc4O3)c2)c(O)c2n1CCC2 (stereo not given) | 
> 1000 | > 1000 | 28 | O=c1n(Cc2ccc(CNCC3CCc4ccccc4O3)cc2)c(O)c2n1CCC2 (stereo not given) | 
 |  | > 1000 | O=c1n(CC#CCNCC2CCc3ccccc3O2)c(O)c2n1CCC2 (stereo not given) | 
> 1000 |  |  | O=c1n(C/C=C/CNCC2CCc3ccccc3O2)c(O)c2n1CCC2 (stereo not given) | 
> 1000 | > 1000 |  | O=c1n(CCCCCCNCC2CCc3ccccc3O2)c(O)c2n1CCC2 (stereo not given) | 
> 1000 | > 1000 |  | O=c1n(CCCCCNCC2CCc3ccccc3O2)c(O)c2n1CCC2 (stereo not given) | 
> 1000 | > 1000 |  | O=c1n(CCCNCC2CCc3ccccc3O2)c(O)c2n1CCC2 (stereo not given) | 

The next lines start with the molecule.

SMILES | Ki [1] [nM] | Ki [2] [nM] | Ki [5] [nM] | further results
O=c1n(CCCCNCC2CCc3ccccc3O2)c(O)c2n1CSC2 (stereo not given) | > 1000 |  |  | 
O=c1n(CCCCNCc2ccc3ccccc3n2)c(O)c2n1CCC2 | > 1000 | > 1000 |  | 
O=c1n(CCCCNCCc2ccc3ccccc3c2)c(O)c2n1CCC2 |  | > 1000 |  | Ki [3]: > 1000 nM
O=c1n(CCCCNCc2ccc3ccccc3c2)c(O)c2n1CCC2 | > 1000 |  |  | 
O=c1n(CCCCNCCc2cccc3ccccc23)c(O)c2n1CCC2 | > 1000 | > 1000 | 28 | Ki [3]: > 1000 nM; Ki [4]: > 1000 nM; Ki [6]: > 1000 nM
O=c1scc(O)n1CCCCCCCCNCC1CCc2ccccc2O1 (stereo not given) | > 1000 |  |  | 
O=c1scc(O)n1CCCCCCNCC1CCc2ccccc2O1 (stereo not given) | > 1000 |  |  | 
O=c1scc(O)n1CCCCCNCC1CCc2ccccc2O1 (stereo not given) | > 1000 |  |  | 
O=c1scc(O)n1CCCCNCC1CCc2ccccc2O1 (stereo not given) | > 1000 |  |  | 
O=c1n(CCCCNCCc2ccccn2)c(O)c2n1CCC2 |  |  | > 1000 | 
O=c1n(CCCCNCc2ccccn2)c(O)c2n1CCC2 |  |  | > 1000 | 
O=c1n(CCCCNCCc2cccs2)c(O)c2n1CCC2 |  |  | > 1000 | 
O=c1n(CCCCNCc2cccs2)c(O)c2n1CCC2 |  |  | > 1000 | 
O=c1n(CCCCNCCc2ccco2)c(O)c2n1CCC2 |  |  | > 1000 | 
O=c1n(CCCCNCc2ccco2)c(O)c2n1CCC2 |  |  | > 1000 | 
O=c1n(CCCCNCCc2ccccc2)c(O)c2n1CCC2 |  |  | > 1000 | 
O=c1n(CCCCNCc2ccccc2)c(O)c2n1CCC2 |  |  | > 1000 | 
O=c1n(CCCCNCc2cccc3ccccc23)c(O)c2n1CCC2 |  |  | > 1000 | 
